MrgX1 antagonist: blocks BAM8-22 activation of human MrgX1 receptor. Q96LB2. MRGX1-HEK293 calcium flux, Fluo-4, BAM8-22 antagonism; hits give low values. B-score at 10 µM. 310,000 compounds, 1.3% hits;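 active = calcium-response B-score plate-corrected more than 3 library SD below zero, starting fluorescence within 5 deviations, no agonist response on first addition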;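 also: peak minus trough fluorescence over baseline after final BAM8-22 challenge near maximal dose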
RGS4 block: inhibitors of human RGS4 | B-score at 10 µM | HEK293 M3R/RGS4 inducible, Fluo-4 calcium flux; hits give high values; triggered by carbachol at its EC20 | 310,000 compounds, 0.45% hits;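 active = B-score, a plate-corrected calcium signal, over three deviations above library mean, with baseline fluorescence within five deviations of library mean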;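 also: RGS4 expression induced by doxycycline in cells with stable M3 receptor; B-score is computed from the integrated fluorescence ratio over baseline after carbachol; higher B-score means a larger calcium signal and so more RGS4 inhibition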
Target sequence (P49798 whole entry, looked up): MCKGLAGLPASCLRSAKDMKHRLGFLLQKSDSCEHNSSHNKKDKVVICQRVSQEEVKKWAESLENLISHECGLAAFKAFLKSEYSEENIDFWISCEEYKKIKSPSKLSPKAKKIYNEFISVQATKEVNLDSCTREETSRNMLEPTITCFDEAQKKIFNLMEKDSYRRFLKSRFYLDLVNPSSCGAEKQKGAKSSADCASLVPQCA
RGS4 pot: potentiators or activators of RGS4; B-score at 10 µM; AID 463111; HEK293 M3R/inducible RGS4, carbachol calcium flux Fluo4; hits give low values; 310,000 compounds, 0.92% hits;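 active = B-score of the integrated calcium signal more than 4 SD below the library mean, with starting fluorescence not abnormally high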;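 also: negative B-score means reduced calcium response which marks RGS4 activation or potentiation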
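Reagent: ECmax carbachol challenge; Test system: M3R-expressing HEK293 line, RGS4 induced by doxycycline; Schedule: overnight RGS4 induction, 30 min dye load 37 °C, 20 min compound RT; Detection: calcium dye Fluo4 fluorescence; Read-out: Agonist-evoked peak-minus-minimum fluorescence over baseline, integrated ratio, B score.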
MrgX1 agonist: activates human MrgX1 receptor signaling; Q96LB2; MrgX1-HEK293 cells, Fluo-4 calcium fluorescence, agonist mode; hits give high values; B-score at 10 µM; 310,000 compounds, 0.44% hits; AID 588627;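 active = calcium response B-score plate-corrected fluorescence ratio at least 3 library SD, with starting fluorescence B-score inside 5 SD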
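Test system: HEK293 cells stably expressing human MrgX1 receptor; Input: fifteen thousand cells per well; Dosing: compound delivered in addition one of three; Schedule: overnight seeding, then 1 h dark dye loading; Technique: Fluo-4 NW calcium fluorescence; Measure: B-scored fluorescence response ratio; Controls: positive and negative controls per plate.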
MrgX1 allo act: allosterically activates human MrgX1 receptor signaling; AID 588675; B-score at 10 µM; 310,000 compounds, 0.63% hits; MrgX1-HEK293, Fluo-4 calcium flux, FDSS; hits give high values;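 active = plate-corrected calcium response at least 3 library SD above typical, normal starting fluorescence, not activating the receptor alone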;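 also: compound read alongside a low EC10 to EC30 dose of BAM8-22 agonist; peak minus trough fluorescence over baseline measured at the second addition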
MrgX1 allo conf: reconfirmed allosteric activator of human MrgX1 receptor. shares compounds with MrgX1 allo act. MrgX1-HEK293, Fluo-4 calcium fluorescence, FDSS. activation (ratio percentage), % at 10 µM. 1,200 compounds, 13% hits;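 active = ratio at least 3 SD above the weak peptide control, stable starting fluorescence, no direct agonism earlier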;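 also: compound followed by low BAM8-22 agonist challenge near EC20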
HEK293 Ca flux: MrgX1 antagonist counter-screen hit in parental HEK293 cells. Fluo-4 calcium fluorescence, FDSS. shares compounds with MrgX1 antagonist. fluorescence ratio F(max-min)/F0 at 10 µM. 4,000 compounds, 2% hits. AID 624111;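 active = duplicate-averaged calcium fluorescence ratio at least three times the standard deviation of buffer wells, a nonspecific response in parental cells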
HEK293 Ca counter: activity in parental HEK293 cells without MrgX1 | parental HEK293 calcium flux, Fluo-4 fluorescence ratio; hits give high values | shares compounds with MrgX1 antagonist | fluorescence ratio F(max-min)/F0 at 10 µM | 4,000 compounds, 0.4% hits | AID 624114;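 active = calcium fluorescence ratio, averaged over duplicates, at least 3 SD of the buffer-well ratio, meaning a nonspecific response in receptor-free cells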;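 also: untransfected parental HEK293 lacking MrgX1 used as counterscreen for MrgX1 allosteric activators; fluorescence change taken during the second addition on a kinetic imager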
HEK293 Ca cntr2: MrgX1 activator counter-screen hit in parental HEK293 cells; shares compounds with MrgX1 antagonist; Fluo-4 calcium fluorescence (FDSS); hits give high values; fluorescence ratio F(max-min)/F0 at 10 µM; 4,000 compounds, 8.7% hits; AID 624115;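 active = calcium fluorescence ratio at least three times the spread of buffer wells, meaning a non-specific response in parental cells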
Numbers without * were called inactive; i = inactive; . = not tested or not shown. A selection: hits, their analogues and other compounds. The true share with any hit is near 3.5%.

SMILES	MrgX1 antagonist	RGS4 block	RGS4 pot	MrgX1 agonist	MrgX1 allo act	MrgX1 allo conf	HEK293 Ca flux	HEK293 Ca counter	HEK293 Ca cntr2
COCc1cc(Sc2ccc(Cl)cc2)nc(C)n1	i	i	i	i	8.4*	i	i	i	i
CCCCNC(=O)/C(C#N)=C/c1ccc(F)cc1F	i	i	i	i	i	.	.	.	.
CC(C)(C)NC(=O)CSc1nc(-c2ccc(F)cc2)cs1	i	i	i	i	9.4*	i	i	i	i
Cc1ccc(NC(=O)CN2CCN(Cc3ccccc3)CC2)cc1F	i	i	i	i	i	.	.	.	.
Cc1ccc(S(=O)(=O)N2CCCCC2)cc1C(=O)OC1CCCCC1=O (stereo not given)	i	i	i	i	i	.	.	.	.
O=C(Nc1cccc(F)c1)OC(CN1CCCCC1)C(F)(F)F (stereo not given)	i	i	i	i	7.2*	i	i	i	i
COc1cccc(C(=O)Oc2ccc(N3C(=O)CCC3=O)c(C)c2)c1	i	i	i	i	i	.	.	.	.
COc1ccc(N2C(=O)CSC2c2ccc3c(c2)OCO3)c(OC)c1 (stereo not given)	i	i	i	i	i	.	.	.	.
CSc1nsc2nc(=O)c(/C=C3\C=Nc4ccccc43)c(N)n12	i	i	i	i	57*	15%*	i	i	i
CCn1c(/C=C/c2ccccc2)nc2ccccc2c1=O	i	i	i	i	7.7*	i	i	i	i
COc1ccc(CCNC(=O)CCc2ccccc2)cc1OC	i	i	i	i	7.5*	i	i	i	i
CN1CCCC(OC(=O)c2ccccc2Br)C1 (stereo not given)	i	i	i	i	6.6*	i	i	i	i
CC12CCC(C)(c3nc4ccccc4nc31)C2(C)C	i	i	i	i	6.9*	i	i	i	i
CN(C)CCCNC(=O)/C(=C\c1ccc(-c2ccc(Br)cc2)o1)NC(=O)c1ccccc1	i	i	i	i	i	.	.	.	.
CSc1ccccc1NC(=O)CN(c1ccccc1Br)S(C)(=O)=O	i	i	i	i	i	.	.	.	.
Cc1nnc(Sc2c(N)n(C)c(=O)n(C)c2=O)s1	i	i	i	i	11*	i	i	i	i
COc1ccccc1CNC(=O)C1CCC(CNc2c(N3CCC(C)CC3)c(=O)c2=O)CC1 (stereo not given)	i	i	i	i	6.6*	i	i	i	i
CCc1nn2c(N)c(/C=C3\C=Nc4ccccc43)c(=O)nc2s1	i	i	i	i	6.8*	12%*	i	i	i
COc1ccc(Cl)cc1C(=O)Nc1ccc(CN2CCCCC2)cc1	i	i	i	i	i	.	.	.	.
Cc1cc(C(=O)NCc2ccccc2Cl)n(-c2ccccc2)n1	i	i	i	i	9.3*	i	i	i	i
CCOC(=O)c1c(NC(=O)CN2CCOCC2)sc2c1CCCC2	i	i	i	i	7.1*	i	i	i	i

Bioassay records as filed in PubChem.
